*1 amine or outer side, *2 acyl side, *3 side chain or, on linkers, in order; H or OH if unused. Where a SMILES comes first, the peptide text is derived from it. Bridges are numbered along the chain shown (N, C = ends). [ ]: non-standard residue; d: D form. X1 = O=C([C@@H]1[C@H](c2ccccc2)CCN1[*:1])[*:2]; Pro(3R-Ph) = O=C(O)[C@H]1NCC[C@@H]1c1ccccc1; Bip = N[C@@H](Cc1ccc(-c2ccccc2)cc1)C(=O)O; Lys(N3) = [N-]=[N+]=NCCCC[C@H](N)C(=O)O; Cha = N[C@@H](CC1CCCCC1)C(=O)O; Nva = CCC[C@H](N)C(=O)O
Experiments:
GTPase KRas [1] = molecular target: T1, GTPase KRas (Homo sapiens, UniProt P01116, G12D); assay: Inhibition of KRAS in human ASPC1 cells harboring KRAS G12D mutant assessed as inhibition of ERK phosphorylation incubated for 2 hrs by AlphaScreen-based […] assay; format: cell-based
Method in brief: (§1)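 AsPC-1 cells (KRAS G12D) were seeded at 15 000 cells/well in phenol-red-free RPMI with 10% FBS and 25 mM HEPES, then incubated overnight at 37 °C and 5% CO2. Medium was switched to serum-free before dosing. Cells were given a dose–response titration for 2 or 18 h at 37 °C, washed and lysed with protease inhibitors. Phospho-ERK and total ERK were read by AlphaScreen SureFire multiplex, using the pERK/total ERK ratio. Curves were fit with a 4-parameter logistic.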

[2] = Stability in human HeLa cell homogenate assessed as half life by LC-MS/MS analysis; format: ADME, cell-based
Method in brief: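 HeLa cells suspended at 1 × 10^6 cells/mL, probe-sonicated on ice until homogeneous, stored frozen at –20 °C. Peptides incubated with homogenate (1 × 10^6 cells/mL equivalent); peptide loss over time quantified by LC-MS/MS to derive t1/2.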

GTPase KRas [3] = molecular target: T1, GTPase KRas; assay: Inhibition of recombinant biotinylated KRAS G12D mutant (unknown origin) assessed as inhibition of SOS-catalyzed nucleotide exchange preincubated for 60 mins followed by addition of human SOS protein and unlabeled GTP and measured after 60 mins by TR-FRET analysis
Method in brief: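 Biotinylated KRAS G12D was treated in EDTA buffer (1 h, RT), then loaded at 90 nM with 900 nM Bodipy-GDP and 15 nM Tb-streptavidin in Mg2+ buffer, HEPES pH 7.5 (6 h, RT). It was used at 1.5 nM assay solution with a 10-point, 3-fold DMSO compound series for 60 min at RT. A solution of 120 nM human SOS plus GTP was added for 60 min. The read-out was TR-FRET at 520/495 nm, normalized to DMSO and saturating-inhibitor controls, with a 4-parameter fit.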

GTPase KRas [4] = molecular target: T1, GTPase KRas; assay: Inhibition of KRAS in human ASPC1 cells harboring KRAS G12D mutant assessed as inhibition of ERK phosphorylation incubated for 18 hrs by AlphaScreen-based […] assay; format: cell-based; method in brief: as §1
HeLa [5] = assay: Cell permeability in human HeLa cells transfected with NanoLuc-HaloTag vector incubated for 18 hrs followed by treated with NanoBret618-azide ligand by NanoClick assay; format: ADME, cell-based
HeLa [6] = assay: Cell permeability in human HeLa cells transfected with NanoLuc-HaloTag vector incubated for 4 hrs followed by treated with NanoBret618-azide ligand by NanoClick assay; format: ADME, cell-based

T1 sequence (P01116 whole entry G12D): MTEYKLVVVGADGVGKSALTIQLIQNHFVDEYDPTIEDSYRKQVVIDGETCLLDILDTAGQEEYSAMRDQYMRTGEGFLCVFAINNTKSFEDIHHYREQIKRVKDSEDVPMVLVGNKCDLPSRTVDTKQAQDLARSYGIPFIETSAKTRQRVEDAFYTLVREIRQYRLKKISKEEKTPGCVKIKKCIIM

Compound	IC50 (GTPase KRas [1])	half-life [2]	IC50 (GTPase KRas [3])	IC50 (GTPase KRas [4])	EC50 (HeLa [5])	EC50 (HeLa [6])
CC[C@H](C)[C@@H]1NC(=O)[C@H](Cc2ccc(-c3ccccc3)cc2)NC(=O)[C@H](CC(C)C)NC(=O)[C@@H]2[C@H](c3ccccc3)CCN2C(=O)[C@@H](NC(=O)[C@H](CCCNC(=N)N)NC(=O)[C@H](CCCNC(=N)N)NC(C)=O)CSSC[C@@H](C(=O)N[C@@H](CCCNC(=N)N)C(=O)N[C@@H](CCCNC(=N)N)C(N)=O)NC(=O)[C@H](C(C)C)NC(=O)[C@@H]2CCCN2C(=O)[C@H](CC(=O)O)NC(=O)[C@H](Cc2ccc(O)cc2)NC(=O)[C@H](CO)NC(=O)[C@H](C)NC1=O (Ac-RRC[X1]L[Bip]IASYDPVCRR-NH2; disulfide 3-14)	3.8 µM	> 6.2 h	< 0.001 µM	3.9 µM	–	–
CC[C@H](C)[C@@H]1NC(=O)[C@H](Cc2ccc(-c3ccccc3)cc2)NC(=O)[C@H](CC(C)C)NC(=O)[C@@H]2[C@H](c3ccccc3)CCN2C(=O)[C@@H](NC(=O)[C@H](CCCNC(=N)N)NC(=O)[C@H](CCCNC(=N)N)NC(=O)[C@H](CCCCN=[N+]=[N-])NC(C)=O)CSSC[C@@H](C(=O)N[C@@H](CCCNC(=N)N)C(=O)N[C@@H](CCCNC(=N)N)C(N)=O)NC(=O)[C@H](C(C)C)NC(=O)[C@@H]2CCCN2C(=O)[C@H](CC(=O)O)NC(=O)[C@H](Cc2ccc(O)cc2)NC(=O)[C@H](CO)NC1=O	2.7 µM	> 6.2 h	< 0.001 µM	19 µM	0.199 µM	7.32 µM
CC[C@H](C)[C@@H]1NC(=O)[C@H](Cc2ccc(-c3ccccc3)cc2)NC(=O)[C@H](CC(C)C)NC(=O)[C@@H]2[C@@H](c3ccccc3)CCN2CC(=O)[C@@H](NC(=O)[C@H](CCCNC(=N)N)NC(=O)[C@H](CCCNC(=N)N)NC(C)=O)CSSC[C@@H](C(=O)N[C@@H](CCCNC(=N)N)C(=O)N[C@@H](CCCNC(=N)N)C(N)=O)NC(=O)[C@H](C(C)C)NC(=O)[C@@H]2CCCN2C(=O)[C@H](CC(=O)O)NC(=O)[C@H](Cc2ccc(O)cc2)NC(=O)[C@H](CO)NC1=O	3.3 µM	> 6.2 h	< 0.001 µM	33 µM	–	–
CC(=O)N[C@@H](CCCCN=[N+]=[N-])C(=O)N[C@@H](CCCNC(=N)N)C(=O)N[C@@H](CCCNC(=N)N)C(=O)N[C@H]1CSSC[C@@H](C(=O)N[C@@H](CCCNC(=N)N)C(=O)N[C@@H](CCCNC(=N)N)C(N)=O)NC(=O)[C@H](C(C)C)NC(=O)[C@@H]2CCCN2C(=O)[C@H](CC(=O)O)NC(=O)[C@H](Cc2ccc(O)cc2)NC(=O)[C@H](CO)NC(=O)[C@H](C)NC(=O)[C@H](Cc2ccc(-c3ccccc3)cc2)NC(=O)[C@H](CC(C)C)NC(=O)[C@@H]2[C@@H](c3ccccc3)CCN2C1=O (Ac-[Lys(N3)]RRC[Pro(3R-Ph)]L[Bip]ASYDPVCRR-NH2; disulfide 4-14)	6.2 µM	> 6.2 h	< 0.001 µM	6.8 µM	0.148 µM	1.49 µM
CCC[C@@H]1NC(=O)[C@H](Cc2ccc(-c3ccccc3)cc2)NC(=O)[C@H](CC(C)C)NC(=O)[C@@H]2CCCN2C(=O)[C@@H](NC(=O)[C@H](CCCNC(=N)N)NC(=O)[C@H](CCCNC(=N)N)NC(C)=O)CSSC[C@@H](C(=O)N[C@@H](CCCNC(=N)N)C(=O)N[C@@H](CCCNC(=N)N)C(N)=O)NC(=O)[C@H](C(C)C)NC(=O)[C@@H]2CCCN2C(=O)[C@H](CC(=O)O)NC(=O)[C@H](Cc2ccc(O)cc2)NC(=O)[C@H](CO)NC1=O (Ac-RRCPL[Bip][Nva]SYDPVCRR-NH2; disulfide 3-13)	–	0.433 h	0.604 µM	–	–	–
CCC[C@@H]1NC(=O)[C@H](CC2CCCCC2)NC(=O)[C@H](CC(C)C)NC(=O)[C@@H]2CCCN2C(=O)[C@@H](NC(=O)[C@H](CCCNC(=N)N)NC(=O)[C@H](CCCNC(=N)N)NC(C)=O)CSSC[C@@H](C(=O)N[C@@H](CCCNC(=N)N)C(=O)N[C@@H](CCCNC(=N)N)C(N)=O)NC(=O)[C@H](C(C)C)NC(=O)[C@@H]2CCCN2C(=O)[C@H](CC(=O)O)NC(=O)[C@H](Cc2ccc(O)cc2)NC(=O)[C@H](CO)NC1=O (Ac-RRCPL[Cha][Nva]SYDPVCRR-NH2; disulfide 3-13)	–	0.45 h	> 11.1 µM	–	–	–

Reference: ChEMBL document CHEMBL5131563, “Accelerated Identification of Cell Active KRAS Inhibitory Macrocyclic Peptides using Mixture Libraries and Automated Ligand Identification System (ALIS) Technology” (J Med Chem, 2022)
